These results are taken from publication PMC4861071 (Chemical communications (Cambridge, England), 2016).

Experiment [1] relates to plasmid (pBR322) DNA. Conditions: cited from earlier work.
Experiment [2] concerns thioredoxin reductase (TrRx). The experiment in a line: Thioredoxin reductase activity in treated Caki-1 cells. Particulars: 5 µM, 24 hour incubation. Format: cell-based, human. The procedure, abridged:
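Caki-1 cells were incubated with 5 µM test compound or 0.1% DMSO vehicle for 5, 12 and 24 h. Endogenous thioredoxin reductase activity was then assayed in soluble whole-cell lysates. Percent inhibition is relative to vehicle-treated cells at 24 h.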

Experiment [3] concerns human renal Caki-1 cancer cell line. The experiment in a line: Cell viability. Particulars: read-out: IC50 Caki-1; 72 h incubation; dissolved in 1% DMSO, diluted with water. It counts as cell-based. A digest of the protocol: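 Growth inhibition measured by BluePresto assay in human renal Caki-1 cancer cells, run in parallel with human colon HCT 116 and DLD1 cancer lines and non-tumorigenic HEK-293T cells. Cells were exposed to test compound for 72 h. Compounds were dissolved in 1% DMSO and diluted with water before addition to the culture medium. Cisplatin reference was dissolved in water.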

Experiment [4] has the same test system. Particulars: read-out: IC50 Caki-1; cisplatin dissolved in H2O; ref [24]; cited from earlier work.
In experiment [5] the test system is non-tumorigenic human embryonic kidney cell lines HEK-293T. Conditions: read-out: IC50 HEK-293T; cisplatin dissolved in H2O; ref [24]; cited from earlier work.

Where two headings read alike, the source gives them in different places.

As usually defined, the IC50 is the concentration needed to halve the response being measured.

“[Ru(p-cymene)Cl2(μ-dppm)AuCl] [compound 7]”: the “interaction with plasmid (pBR322) DNA” value in experiment [1] (previously described compounds, ref [26]) is given as “lack of interaction”.
As for `CC(C)c1cccc(C(C)C)c1-n1ccn(-c2c(C(C)C)cccc2C(C)C)[c]1=[Au][Cl]` [compound 1, [(IPr)AuCl]], the “inhibition of thioredoxin reductase activity” value in experiment [2] turned out to be 17%. For the same compound, the IC50 in experiment [3] turned out to be 27.1 ± 2 µM.
“[Ru(p-cymene)Cl2(η^1-dppm)] [compound 9]”: the “inhibition of thioredoxin reductase activity” value in experiment [2] is reported as 44%. Besides, in experiment [1] (ref [31]), the “interaction with plasmid DNA” value was “weakly reduced supercoiling in plasmid DNA”. Moreover, in experiment [3], the IC50 came out at 35.6 ± 3.7 µM.
For the compound `N.N.[Cl][Pt][Cl]` [cisplatin], the values for the IC50 in experiment [4] and in experiment [5] were 29 ± 4.11 µM and 3.27 ± 0.13 µM, respectively.
For “[Ru(p-cymene)Cl2(μ-dppm)Au(IPr)]ClO4 [compound 13]”, the “inhibition of thioredoxin reductase activity” value in experiment [2] is 63%. For the same compound, the IC50 in experiment [3] worked out at 5.2 ± 0.9 µM.
